Calls of active or inactive are those of the source. The rule behind the calls is not given here.
Key:
Format in all cases: functional
Staphylococcus aureus [1] = experiment: Antimicrobial activity against Staphylococcus aureus MTCC 96 assessed as zone of inhibition at 1 mg/disc after 24 hrs incubation by disc diffusion assay
Summary of the method: (§1)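 Inocula grown in Mueller Hinton broth for 24 h at 37 °C and swabbed onto Mueller Hinton agar. Discs carried 1 mg compound each and stood 30 min at room temperature before 24 h incubation at 37 °C. Solvent as negative control. Inhibition zones recorded in mm; experiment done twice.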

Micrococcus luteus = experiment: Antimicrobial activity against Micrococcus luteus MTCC 106 assessed as zone of inhibition at 1 mg/disc after 24 hrs incubation by disc diffusion assay; summary of the method: as §1
Klebsiella pneumoniae = experiment: Antimicrobial activity against Klebsiella pneumonia MTCC 109 assessed as zone of inhibition at 1 mg/disc after 24 hrs incubation by disc diffusion assay; summary of the method: as §1
[2] = test system: Staphylococcus epidermidis; experiment: Antimicrobial activity against Staphylococcus epidermidis MTCC 3615 assessed as zone of inhibition at 1 mg/disc after 24 hrs incubation by disc diffusion assay; summary of the method: as §1
Klebsiella aerogenes = experiment: Antimicrobial activity against Enterobacter aerogenes MTCC 111 assessed as zone of inhibition at 1 mg/disc after 24 hrs incubation by disc diffusion assay; summary of the method: as §1
Malassezia pachydermatis = experiment: Antifungal activity against Malassezia pachydermatis assessed as zone of inhibition at 1 mg/disc after 48 hrs incubation by disc diffusion assay
Summary of the method: (§2)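 Disc diffusion on Mueller Hinton agar with swabbed cultures, 1 mg compound per disc. Discs stood 30 min at room temperature for diffusion, then plates incubated 48 h at 28 °C. Solvent as negative control. Yeast pre-grown in Sabouraud dextrose broth at 28 °C for 48-72 h; filamentous fungal spores came from SDA slants grown 10 days at 28 °C. Zone diameters in mm; run twice.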

Salmonella typhimurium = experiment: Antimicrobial activity against Salmonella typhimurium MTCC 1251 assessed as zone of inhibition at 1 mg/disc after 24 hrs incubation by disc diffusion assay; conditions: for inhibition: Salmonella enterica subsp. enterica serovar Typhimurium; summary of the method: as §1
Shigella flexneri = experiment: Antimicrobial activity against Shigella flexneri MTCC 1457 assessed as zone of inhibition at 1 mg/disc after 24 hrs incubation by disc diffusion assay; summary of the method: as §1
Candida albicans = experiment: Antifungal activity against Candida albicans MTCC 227 assessed as zone of inhibition at 1 mg/disc after 48 hrs incubation by disc diffusion assay; summary of the method: as §2
Staphylococcus aureus [3] = experiment: Antimicrobial activity against methicillin-resistant Staphylococcus aureus assessed as zone of inhibition at 1 mg/disc after 24 hrs incubation by disc diffusion assay
Summary of the method: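 Inoculum grown in Mueller Hinton broth 24 h at 37°C, swabbed onto Mueller Hinton agar and dried 10 min. Discs loaded at 1 mg/disc, then 30 min at room temperature for diffusion. Plates incubated 24 h at 37°C. Solvent negative control; streptomycin positive control. Zone of inhibition read in mm; experiment done twice.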

Proteus vulgaris = experiment: Antimicrobial activity against Proteus vulgaris MTCC 1771 assessed as zone of inhibition at 1 mg/disc after 24 hrs incubation by disc diffusion assay; summary of the method: as §1

Structure (SMILES) | inhibition (Staphylococcus aureus [1]) | inhibition zone (IZ) (Micrococcus luteus) | inhibition (Klebsiella pneumoniae) | inhibition [2] | inhibition (Klebsiella aerogenes) | inhibition (Malassezia pachydermatis) | inhibition (Salmonella typhimurium) | inhibition (Shigella flexneri) | inhibition (Candida albicans) | inhibition zone (IZ) (Staphylococcus aureus [3]) | inhibition (Proteus vulgaris) | inhibition zone (IZ) (Staphylococcus aureus [1]) | inhibition (Micrococcus luteus) | inhibition zone (IZ) (Klebsiella pneumoniae) | inhibition zone (IZ) (Salmonella typhimurium) | inhibition zone (IZ) (Candida albicans) | inhibition (Staphylococcus aureus [3]) | inhibition zone (IZ) [2] | inhibition zone (IZ) (Klebsiella aerogenes) | inhibition zone (IZ) (Malassezia pachydermatis) | other results
N#CC1=C(N)[C@]2(C(=O)Nc3ccccc32)[C@@H](c2ccoc2)[C@@H]2CCCC=C12 | inactive | 8 mm | inactive | inactive | inactive | inactive | inactive | inactive | inactive | 10 mm | inactive | – | – | – | – | – | – | – | – | – | –
N#CC1=C(N)C2(C(=O)c3ccccc3C2=O)[C@@H](c2ccc(Br)cc2)[C@@H]2CCCC=C12 (relative stereo) | – | – | – | inactive | inactive | inactive | – | inactive | – | 13 mm | inactive | 14 mm | inactive | 10 mm | 12 mm | 10 mm | – | – | – | – | –
Cc1ccc([C@H]2[C@@H]3CCCC=C3C(C#N)=C(N)C23C(=O)CCCC3=O)cc1 (relative stereo) | inactive | – | – | inactive | inactive | inactive | inactive | inactive | inactive | – | – | – | inactive | 10 mm | – | – | inactive | – | – | – | inhibition zone (IZ) (Proteus vulgaris): 9 mm
COc1ccc([C@H]2[C@@H]3CCCC=C3C(C#N)=C(N)[C@]23C(=O)Nc2ccccc23)cc1 | – | 8 mm | – | – | – | – | – | – | – | 11 mm | inactive | 10 mm | – | 9 mm | 8 mm | 10 mm | – | 9 mm | 10 mm | 13 mm | inhibition zone (IZ) (Shigella flexneri): 8 mm
N#CC1=C(N)[C@]2(C(=O)Nc3ccccc32)[C@@H](c2ccccn2)[C@@H]2CCCC=C12 | inactive | – | inactive | – | – | – | – | inactive | – | – | – | – | inactive | – | 11 mm | 12 mm | inactive | 9 mm | 8 mm | 11 mm | inhibition zone (IZ) (Proteus vulgaris): 10 mm
N#CC1=C(N)C2(C(=O)c3ccccc3C2=O)[C@@H](c2ccc(Cl)cc2)[C@@H]2CCCC=C12 (relative stereo) | – | – | inactive | – | – | inactive | – | – | inactive | 13 mm | inactive | 9 mm | inactive | – | 10 mm | – | – | 8 mm | 13 mm | – | inhibition zone (IZ) (Shigella flexneri): 8 mm
COc1ccc([C@H]2[C@@H]3CCCC=C3C(C#N)=C(N)C23C(=O)c2ccccc2C3=O)cc1 (relative stereo) | – | 11 mm | – | – | – | – | inactive | inactive | inactive | – | inactive | 11 mm | – | 10 mm | – | – | inactive | 12 mm | 10 mm | 10 mm | –

Reference: ChEMBL document CHEMBL3286367, “Synthesis of new class of spirocarbocycle derivatives by multicomponent domino reaction and their evaluation for antimicrobial, anticancer activity and molecular docking studies” (2014)
